Laboratory results from ChEMBL document CHEMBL1671768, “In vitro activity of pyronaridine against multidrug-resistant Plasmodium falciparum and Plasmodium vivax” (Antimicrob Agents Chemother, 2010).
pIC50: −log10 of the molar value.

Legend:
Type in all cases: functional, organism-based
[1] = tested on: Plasmodium falciparum; assay: Antimalarial activity against Plasmodium falciparum at the ring stage infected in human erythrocytes assessed as growth inhibition by microscopic analysis using giemsa staining
[2] = tested on: Plasmodium falciparum; assay: Antimalarial activity against Plasmodium falciparum trophozoites infected in human erythrocytes assessed as growth inhibition by microscopic analysis using giemsa staining
Outline: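 Fresh field isolates from uncomplicated malaria patients in Papua, with leukocytes removed on CF11. Cells were kept at 2% hematocrit in RPMI 1640 + 10% AB+ human serum on predosed plates with 11 two-fold drug dilutions, in a candle jar at 37.5°C for 21–46 h. Harvest was when >40% of control rings reached schizont.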

[3] = tested on: Plasmodium vivax; assay: Antimalarial activity against Plasmodium vivax trophozoites infected in human erythrocytes assessed as growth inhibition by microscopic analysis using giemsa staining
Outline: (§1)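 P. vivax field isolates from Papuan patients, leukocyte-depleted on CF11, were placed in McCoy's 5A + 20% AB+ serum at 2% hematocrit. Plates held 11 two-fold drug dilutions, incubated in a candle jar at 37.5°C until >40% of control rings were mature schizonts. Giemsa thick films were read for schizonts (≥5 chromatin dots/200 parasites) relative to control. IC50 used an inhibitory sigmoid Emax model, accepting fits with Emax/E0 within 15%.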

[4] = tested on: Plasmodium falciparum; assay: Antimalarial activity against Plasmodium falciparum infected in human erythrocytes assessed as growth inhibition by microscopic analysis using giemsa staining
[5] = tested on: Plasmodium vivax; assay: Antimalarial activity against Plasmodium vivax infected in human erythrocytes assessed as growth inhibition by microscopic analysis using giemsa staining; outline: as §1
[6] = tested on: Plasmodium vivax; assay: Antimalarial activity against Plasmodium vivax with >50% parasites at ring stage infected in human erythrocytes assessed as growth inhibition after 30 to 50 hrs by microscopic analysis using giemsa staining
Outline: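 Post hoc subset of P. vivax isolates with >50% ring stage at enrollment and assay duration of 30–50 h. Culture was in McCoy's 5A + 20% AB+ serum, 2% hematocrit, 11 two-fold drug dilutions, candle jar, 37.5°C.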

[7] = tested on: Plasmodium vivax; assay: Antimalarial activity against Plasmodium vivax at the ring stage infected in human erythrocytes assessed as growth inhibition by microscopic analysis using giemsa staining; outline: as §1

Row | SMILES | pIC50 [1] | pIC50 [2] | pIC50 [3] | pIC50 [4] | pIC50 [5] | pIC50 [6] | pIC50 [7]
1 | CCN(CC)Cc1cc(Nc2ccnc3cc(Cl)ccc23)ccc1O | 8.09 | 7.90 | 7.60 | 8.24 | 7.85 | 7.92 | 
2 | C[C@H]1[C@H](OC(=O)CCC(=O)O)O[C@@H]2O[C@@]3(C)CC[C@H]4[C@H](C)CC[C@@H]1[C@@]24OO3 [ARTESUNATE] |  |  |  | 9.17 | 8.99 | 8.90 | 
3 | CCN(CC)CCCC(C)Nc1ccnc2cc(Cl)ccc12 (stereo not given) [CHLOROQUINE] |  |  | 5.61 |  | 6.85 |  | 7.31
4 | OC(c1cc(C(F)(F)F)nc2c(C(F)(F)F)cccc12)C1CCCCN1 (stereo not given) [MEFLOQUINE] |  | 8.07 |  |  | 7.92 | 8.10 | 8.10
5 | Clc1ccc2c(N3CCN(CCCN4CCN(c5ccnc6cc(Cl)ccc56)CC4)CC3)ccnc2c1 [PIPERAQUINE] | 7.93 | 7.11 | 7.66 | 7.77 | 7.61 | 7.71 | 7.85
6 | COc1ccc2nc3cc(Cl)ccc3c(Nc3cc(CN4CCCC4)c(O)c(CN4CCCC4)c3)c2n1 [PYRONARIDINE] | 8.80 | 8.10 | 8.33 | 8.72 | 8.59 | 8.62 | 8.60
